KCNK3 inh: human KCNK3 channel inhibitors, primary screen, CHO cells, FluxOR thallium flux, B-score; FluxOR fluorescence; active compounds read low; actives 0.84% (n = 340,000); B-score at 10 µM;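 active = B-score under library mean minus 4 SD, starting fluorescence ratio at most library mean plus 5 SD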;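 note: more negative B-score means stronger inhibition of thallium flux through KCNK3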
Target sequence (O14649 whole entry, looked up): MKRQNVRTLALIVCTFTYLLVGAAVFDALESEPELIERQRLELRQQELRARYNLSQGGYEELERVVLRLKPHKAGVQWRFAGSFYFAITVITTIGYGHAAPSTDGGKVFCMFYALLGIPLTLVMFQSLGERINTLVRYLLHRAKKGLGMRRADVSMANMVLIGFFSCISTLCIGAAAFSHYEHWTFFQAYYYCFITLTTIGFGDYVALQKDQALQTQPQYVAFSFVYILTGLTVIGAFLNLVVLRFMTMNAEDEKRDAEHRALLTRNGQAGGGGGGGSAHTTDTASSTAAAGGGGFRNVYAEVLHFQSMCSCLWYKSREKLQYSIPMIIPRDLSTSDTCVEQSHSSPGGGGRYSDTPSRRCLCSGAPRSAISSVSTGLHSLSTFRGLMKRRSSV
KCNK9 inh: KCNK9 potassium channel inhibitors, primary screen, HEK293 cells, thallium flux. B-score at 10 µM. FluxOR thallium flux fluorescence; active compounds read low. actives 1.2% (n = 310,000). AID 488922, 2010;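 active = ratio B-score over 3 SD below the library mean, with starting fluorescence within 5 SD of its mean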;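 note: negative B-score means less thallium flux so channel inhibition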
KCNQ1 inh: inhibitors of human KCNQ1 channel, primary screen, cell-based, thallium flux, high-throughput | Potassium voltage-gated channel subfamily KQT member 1 (Homo sapiens), P51787 | CHO-K1 KCNQ1, FluxOR thallium flux fluorescence; active compounds read high | B-score at 10 µM | actives 1.3% (n = 310,000);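 active = compounds whose thallium flux B-score, printed positive for inhibition, exceeds three library SD while starting fluorescence stays within three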;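 note: channel opened by potassium depolarization with thallium stimulus after 20 min compound exposure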
Cl transport mod: KCC2 cotransporter modulators, thallium flux, primary screen, cell-based, HEK293 KCC2, FluoZin-2 fluorescence, MLSMR; B-score of Tl+ flux slope (higher = more flux/activation; lower = inhibition) at 10 µM; actives 2.2% (n = 190,000); KCC2 cells, thallium flux FluoZin-2 fluorescence; AID 1456, 2008;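 active = thallium flux slope and its plate-corrected score both differing from the plate sample mean at a set confidence after two filtering rounds, in either direction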;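 note: slope of fluorescence scaled to starting intensity during 10 to 20 s after thallium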
KCNQ1 pot: potentiators or activators of KCNQ1 channel, primary screen, cell-based, thallium flux, high-throughput. Potassium voltage-gated channel subfamily KQT member 1 (Homo sapiens), P51787. CHO-K1 KCNQ1, thallium flux FluxOR fluorescence; active compounds read high. B-score at 10 µM. actives 0.35% (n = 310,000). AID 2648, 2010;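 active = fluorescence ratio B-score, a plate-corrected score, at least three library SD, with initial intensity B-score within 5 SD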
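Schedule – 37 °C overnight plating, 90-min dark dye load, 20-min compound pretreatment · System – stable KCNQ1 CHO-K1 line · Probe or stimulus – thallium- and potassium-containing depolarizing buffer · Measured by – kinetic FluxOR fluorescence, 10 s baseline plus 110 s post-stimulus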
hERG rescue: hERG rescue from dofetilide block, primary screen, cell-based, CHO-hERG, FluxOR thallium flux, dofetilide IC70; Voltage-gated inwardly rectifying potassium channel KCNH2 (Homo sapiens), Q12809; dofetilide IC70 present; activation (rescue from dofetilide block), less the hit threshold, % at 10 µM; actives 0.51% (n = 310,000);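 active = activation above the mean of controls blocked by dofetilide plus 5 SD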;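 note: thallium influx through hERG after potassium depolarization seen as dye fluorescence rise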
KCNK9 inh conf: KCNK9 potassium channel inhibitors, confirmation, HEK293 cells, thallium flux, duplicate; shares compounds with KCNK9 inh; FluxOR thallium flux fluorescence; inhibition, % at 10 µM; actives 43% (n = 4,900);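 active = thallium signal inhibited by more than 5 SD of the compound-free buffer control wells, on both duplicate plates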;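 note: 0% = assay buffer control wells without compound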
Kir2-1 spec: mouse Kir2.1 channel inhibition, confirmation, selectivity assay for KCNK9 modulator project, cell-based, HEK293, thallium flux; inhibition, % at 10 µM; AID 492993, 2010; shares compounds with KCNK9 inh; actives 4% (n = 4,900); Kir2.1 cells, FluxOR thallium flux fluorescence;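 active = thallium signal drop more than 5 SD beyond the mean of the no-compound control wells, seen in both duplicate plates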;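 note: signal is fluorescence rise after thallium addition divided by baseline fluorescence; plate controls were assay buffer only for no effect and full block by chlorpromazine control for full effect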
HEK293 Tl ctr: thallium flux in non-induced HEK293 cells, confirmation, counter-screen for KCNK9 inhibitor project, cell-based, second counter screen, non-induced KCNK9-HEK293. inhibition, % at 10 µM. FluxOR thallium flux. actives 40% (n = 4,900). shares compounds with KCNK9 inh;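 active = thallium signal drop beyond 5 SD of the untreated control mean, on both duplicate plates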;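 note: plate controls were buffer only IC0 wells for no effect and SID17386958 at its maximal inhibitory level for full effect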
The depositor's hits bear a star; i = inactive; . = not tested or not shown. Rows were chosen to be rich in hits. Some 4.1% of all compounds tested hit in one or more screens of this group.

SMILES	KCNK3 inh	KCNK9 inh	KCNQ1 inh	Cl transport mod	KCNQ1 pot	hERG rescue	KCNK9 inh conf	Kir2-1 spec	HEK293 Tl ctr
Cc1ccc(NCc2nc3ccccc3n2CCOc2ccccc2)cc1	i	-12*	i	-0.39	i	-7	40%*	i	38%*
Cc1ccc([N+](=O)[O-])c(OCCN2CCc3ccccc3C2)c1	i	i	i	.	i	0	i	i	i
Cc1cccc(C)c1OCC(O)CN1CCC(CN2C(=O)c3cccc4cccc(c34)C2=O)CC1 (centres undefined)	i	i	i	2	i	-22	i	i	i
Cc1ccc(SCc2c(C#N)c3ccccc3n2C)cc1	-9.9*	-12*	i	-1.4	i	-4	57%*	i	46%*
Cc1cc(/C=C2\C(=N)N3N=C(S(C)(=O)=O)SC3=NC2=O)c(C)n1Cc1ccccc1	i	i	i	-3	i	-5	i	i	i
FC(F)(F)c1nnc(-c2ccccc2)nc1Oc1ccc(Cl)cc1Cl	i	i	11*	.	i	-9	i	i	i
COc1ccc(NC(=O)NCCCN2CCCC2=O)cc1	i	i	i	0.31	i	1	.	.	.
O=C(CC(O)(c1ccccc1)c1ccccc1)Nc1ccccn1	i	.	.	.	.	.	.	.	.
C=CCOc1ccc(/C=C2\SC(=S)N(C(C(=O)O)c3ccccc3)C2=O)cc1 (centres undefined)	i	i	i	-2.1	i	-22	i	i	i
COc1ccc(-c2nnc(SCc3cc(C)cc(C)c3)o2)cc1	i	i	i	-0.84	i	-10	i	i	i
O=C(NC1CC1)c1cccc(NC(=O)c2cnn(-c3ccccc3)n2)c1	i	.	.	.	.	.	.	.	.
CCn1c(C)nnc1SCC(=O)NC1CCCC1	i	i	i	.	i	-3	.	.	.
Cc1cc(N/N=C/c2ccccc2Cl)nc(NCc2ccccc2)n1	i	i	i	0.085	i	-13	i	i	i
O=C(N/N=C/c1ccc(O)c(Br)c1)c1cc2c(ccc3ccccc32)o1	i	i	i	.	i	-4	.	.	.
COc1ccc(/C=N\NC(=O)c2ccc(=O)[nH]n2)cc1O	i	i	i	0.018	i	-5	.	.	.
CCOC(=O)c1c(C)[nH]c(C)c1C(=O)CSc1nc2ccccc2c(=O)n1-c1ccc(F)cc1	i	-10*	i	-0.96	i	-15	i	i	i
Cc1cccc(-c2onc3ccc(C(=O)/C=C/N(C)C)cc23)c1	i	i	i	.	i	-2	i	i	i
COc1ccc(-c2cnc3n2CCCCC3)cc1	i	i	i	0.032	i	-10	.	.	.
CCN(CC(=O)N1CCCC1)S(=O)(=O)c1ccc(OC)cc1	i	i	i	.	i	-3	.	.	.
CC(NC(=O)/C(C#N)=C/c1cn(-c2ccccc2)nc1-c1ccc(F)cc1)c1ccccc1 (centres undefined)	i	i	i	0.86	i	-6	i	i	i
Cc1ccc(OCCCN2CCOCC2)cc1	i	i	i	.	i	0	.	.	.
CS(=O)(=O)C1=NN2C(=N)/C(=C\c3ccc(OC(=O)c4ccco4)cc3)C(=O)N=C2S1	i	i	i	.	i	-10	.	.	.
O=C(N/N=C/c1ccncc1)c1ccccc1OCc1ccc(Br)cc1	i	-8.9*	i	-2.8	i	-9	i	i	i
O=C(Nc1cccc(C(=O)Nc2ccc(Br)cc2)c1)c1ccccc1	i	i	i	.	i	-4	.	.	.
O=[N+]([O-])c1ccc2nc(NN=Cc3ccc(O)cc3)sc2c1	i	.	.	.	.	.	.	.	.
SMILES	KCNK3 inh	KCNK9 inh	KCNQ1 inh	Cl transport mod	KCNQ1 pot	hERG rescue	KCNK9 inh conf	Kir2-1 spec	HEK293 Tl ctr
O=C(CCc1ccccc1)N1CCCC(Nc2ccc(F)cc2)C1 (centres undefined)	i	i	i	.	i	-6	i	i	i
O=C(NCCCN1CCN(c2ccc(F)cc2)CC1)NC12CC3CC(CC(C3)C1)C2	i	i	i	.	i	-16	.	.	.
CCN(CC)C(=O)c1ccc(COc2ccccc2Cl)cc1	i	-8.7*	i	.	i	-10	36%*	i	24%*
C=CCN(CC=C)CCOc1cc(C)ccc1[N+](=O)[O-]	i	i	i	0.76	i	-8	i	i	i
O=C(c1ccccc1)c1nn(-c2ccccc2)c2nnc(Cc3ccccc3)c(=O)n12	i	i	i	-0.23	i	-20	i	i	i
O=C(N/N=C/c1c[nH]c2ccccc12)c1sc2ccccc2c1Cl	i	i	i	0.13	i	-9	.	.	.
CC(C)=CCC12Oc3cc(O)ccc3C1(O)Oc1cc3c(c(O)c1C2=O)C=CC(C)(C)O3 (centres undefined)	.	-8.3*	i	.	i	-6	i	i	24%*

High-throughput results from PubChem BioAssay.
